The values that follow come from ChEMBL document CHEMBL4480414, “Design and total synthesis of (-)-codonopsinine, (-)-codonopsine and codonopsinine analogues by O-(2-oxopyrrolidin-5-yl)trichloroacetimidate as amidoalkylating agent with improved antimicrobial activity via solid lipid nanoparticle formulations” (Bioorg Med Chem, 2019).

The structures appear in SMILES notation. In brackets after ≈: the same amount, converted by molar mass. Activity calls are given as the source filed them. No cut-off for these calls is given here.

Series [1] concerns Proteus mirabilis. In words: Antimicrobial activity against Proteus mirabilis ATCC 14153 measured after 18 hrs using solid lipid nanoparticle formulation by broth microdilution method. It is filed as functional. To be noted: ATCC 14153, 18 h. Summed up: (§1)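 Broth microdilution in 96-well plates. Compound stock 10 mg/ml in DMSO, two-fold serial dilutions from final 1024 to 0.5 µg/ml in water plus double-strength nutrient broth. Inoculum from direct colony suspension in saline adjusted to 0.5 McFarland, final 5 × 10⁵ CFU per well, used within 15 min. Positive and negative control rows.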
(Dilution methods test growth across graded concentrations, often in twofold steps.)

The subject of series [2] is Acinetobacter baumannii. In words: Antimicrobial activity against clinical isolate of Acinetobacter baumannii measured after 18 hrs using solid lipid nanoparticle formulation by broth microdilution method. It is filed as functional. Summed up: as §1
The test system of series [3] is Staphylococcus aureus. In words: Antimicrobial activity against Staphylococcus aureus ATCC 29213 measured after 18 hrs by broth microdilution method. The settings on record: ATCC 29213, 18 h. The class given is functional. Summed up: as §1
Series [4] deals with Candida albicans. In words: Antimicrobial activity against Candida albicans ATCC 10231 measured after 18 hrs using solid lipid nanoparticle formulation by broth microdilution method. It is filed as functional. To be noted: ATCC 10231, 18 h. The method, boiled down: as §1
For series [5], the system named is Pseudomonas aeruginosa. In words: Antimicrobial activity against Pseudomonas aeruginosa ATCC 27853 measured after 18 hrs using solid lipid nanoparticle formulation by broth microdilution method. The class given is functional. The settings on record: ATCC 27853, 18 h. Summed up:
as §1

Series [6] has as its system Klebsiella pneumoniae. The series can be described thus: Antimicrobial activity against Klebsiella pneumoniae ATCC 700603 measured after 18 hrs by broth microdilution method. To be noted: Klebsiella pneumoniae, 700603, 18 h. The class given is functional. The method, boiled down:
as §1

Series [7] concerns Acinetobacter baumannii. In words: Antimicrobial activity against clinical isolate of Acinetobacter baumannii measured after 18 hrs by broth microdilution method. The class given is functional. The method, boiled down:
as §1

In series [8] the test system is Klebsiella pneumoniae. In words: Antimicrobial activity against Klebsiella pneumoniae ATCC 700603 measured after 18 hrs using solid lipid nanoparticle formulation by broth microdilution method. The class given is functional. To be noted: Klebsiella pneumoniae, 700603, 18 h. The method, boiled down:
as §1

A short description of series [9]: Permeability of the compound in simulated dialysis membrane at pH 6.8 measured within 6 hrs by Franz diffusion cell-based spectrophotometric method. The class given is ADME, cell membranes. To be noted: artificial membrane, pH 6.8, 6 h. The method, boiled down:
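Franz cell with dialysis membrane. 1 ml of SLN formula or compound suspension in the donor chamber; receptor holds phosphate buffer pH 6.8 at 37 °C, magnetically stirred. Receptor sampled with replacement over 6 h; concentration by UV absorbance against a calibration curve.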

Series [10] is described as follows: Dissolution of the compound in phosphate buffer at pH 6.8 measured over 12 hrs using solid lipid nanoparticle formulation by dialysis bag diffusion method. The settings on record: artificial membrane, pH 6.8, 12 h. It is filed as physicochemical. The method, boiled down: (§2)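 SLNs made by hot emulsification-ultrasonication with Compritol as lipid and 3% Pluronic F68 aqueous phase. Homogenized at 10,000 rpm and 75 °C for 15 min, then probe-sonicated 10 min.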

The subject of series [11] is Escherichia coli. The series can be described thus: Antimicrobial activity against Escherichia coli ATCC 25922 measured after 18 hrs using solid lipid nanoparticle formulation by broth microdilution method. It is filed as functional. The settings on record: ATCC 25922, 18 h. Summed up:
as §1

The subject of series [12] is Pseudomonas aeruginosa. In words: Antimicrobial activity against Pseudomonas aeruginosa ATCC 27853 measured after 18 hrs by broth microdilution method. The settings on record: ATCC 27853, 18 h. It is filed as functional. The method, boiled down:
as §1

The test system of series [13] is Candida albicans. In words: Antimicrobial activity against Candida albicans ATCC 10231 at 380 ug by Kirby-Bauer disk diffusion test. It is filed as functional, organism-based. The method, boiled down:
(§3)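 Modified Kirby-Bauer disc diffusion on Muller-Hinton agar. Inhibition-zone diameter, disc diameter included, measured with a ruler from under the plate and recorded in mm.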

Series [14] is described as follows: Permeability of the compound in simulated dialysis membrane at pH 6.8 measured within 6 hrs using solid lipid nanoparticle formulation by Franz diffusion cell-based spectrophotometric method. It is filed as ADME, cell membranes. The settings on record: artificial membrane, pH 6.8, 6 h. Summed up: as §2
The subject of series [15] is Proteus mirabilis. In words: Antimicrobial activity against Proteus mirabilis ATCC 14153 measured after 18 hrs by broth microdilution method. The class given is functional. The settings on record: ATCC 14153, 18 h. The method, boiled down: as §1
The test system of series [16] is Escherichia coli. In words: Antimicrobial activity against Escherichia coli ATCC 25922 measured after 18 hrs by broth microdilution method. To be noted: ATCC 25922, 18 h. It is filed as functional. Summed up: as §1
Series [17] has as its system Candida albicans. In words: Antimicrobial activity against Candida albicans ATCC 10231 measured after 18 hrs by broth microdilution method. It is filed as functional. The settings on record: ATCC 10231, 18 h. The method, boiled down: as §1
Series [18] can be described thus: Dissolution of the compound in phosphate buffer at pH 6.8 measured within 2 hrs by dialysis bag diffusion method. The class given is physicochemical. The settings on record: artificial membrane, pH 6.8, 2 h. Summed up:
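Formula or compound suspension (3 ml) in 12 kDa MWCO dialysis bags, in 500 ml enzyme-free phosphate buffer pH 6.8, 37 °C, 50 rpm. 5 ml samples taken with replacement over 12 h. Cumulative % release determined by UV absorbance against a calibration curve.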

For series [19], the system named is Staphylococcus aureus. In words: Antimicrobial activity against Staphylococcus aureus ATCC 29213 measured after 18 hrs using solid lipid nanoparticle formulation by broth microdilution method. It is filed as functional. To be noted: ATCC 29213, 18 h. The method, boiled down:
as §1

Series [20] deals with Staphylococcus aureus. The series can be described thus: Antimicrobial activity against Staphylococcus aureus ATCC 29213 assessed as diameter of inhibition zone at 380 ug by Kirby-Bauer disk diffusion test. It is filed as functional. Summed up: as §3
For orientation: Agar diffusion results depend on both activity and mobility in agar.

Series [21] concerns Klebsiella pneumoniae. In words: Antimicrobial activity against Klebsiella pneumoniae ATCC 700603 assessed as diameter of inhibition zone at 380 ug by Kirby-Bauer disk diffusion test. The class given is functional. The settings on record: read-out: DIZ. Summed up:
as §3

The subject of series [22] is Pseudomonas aeruginosa. In words: Antimicrobial activity against Pseudomonas aeruginosa ATCC 27853 assessed as diameter of inhibition zone at 380 ug by Kirby-Bauer disk diffusion test. The settings on record: read-out: DIZ. The class given is functional. The method, boiled down:
as §3

Series [23] relates to Acinetobacter baumannii. The series can be described thus: Antimicrobial activity against clinical isolate of Acinetobacter baumannii assessed as diameter of inhibition zone at 380 ug by Kirby-Bauer disk diffusion test. It is filed as functional. The settings on record: read-out: DIZ. Summed up:
as §3

Series [24] concerns Escherichia coli. The series can be described thus: Antimicrobial activity against Escherichia coli ATCC 25922 assessed as diameter of inhibition zone at 380 ug by Kirby-Bauer disk diffusion test. The class given is functional. The settings on record: read-out: DIZ. The method, boiled down: as §3
For series [25], the system named is Proteus mirabilis. In words: Antimicrobial activity against Proteus mirabilis ATCC 14153 assessed as diameter of inhibition zone at 380 ug by Kirby-Bauer disk diffusion test. To be noted: read-out: DIZ. It is filed as functional. The method, boiled down: as §3

As for `Cc1ccc([C@@H]2[C@@H](O)[C@H](O)[C@@H](C)N2C)cc1`, the MIC – broadly, the lowest concentration that inhibits growth of the organism – in the series on Proteus mirabilis [1] is 512 µg/mL (≈ 2310 µM); with Acinetobacter baumannii [2] it was 64 µg/mL (≈ 289 µM); in the series on Staphylococcus aureus [3] it was more than 1020 µg/mL; against Candida albicans [4], more than 1020 µg/mL; in the series with Pseudomonas aeruginosa [5], 1020 µg/mL (≈ 4630 µM); with Klebsiella pneumoniae [6] it was 1020 µg/mL (≈ 4630 µM). In addition, the MIC against Acinetobacter baumannii [7] stood at 256 µg/mL (≈ 1160 µM); in the series on Klebsiella pneumoniae [8], 512 µg/mL (≈ 2310 µM); with Escherichia coli [11], 512 µg/mL (≈ 2310 µM); against Pseudomonas aeruginosa [12], 1020 µg/mL (≈ 4630 µM); in the series with Proteus mirabilis [15], 1020 µg/mL (≈ 4630 µM); against Escherichia coli [16], 128 µg/mL (≈ 578 µM). The MIC is more than 1020 µg/mL with Candida albicans [17] and 1020 µg/mL (≈ 4630 µM) against Staphylococcus aureus [19]. Moreover, the permeability in series [9] is recorded as 56.3%; in [14], 100%. Also, the Activity was determined as 90.1% in series [10] and 100% in [18]. In addition, in the series with Candida albicans [13], the result was inactive.
With `COc1ccc([C@@H]2[C@@H](O)[C@H](O)[C@@H](C)N2C)cc1`, the minimum inhibitory concentration (MIC) in the series on Proteus mirabilis [1] is 64 µg/mL (≈ 270 µM); in the series with Acinetobacter baumannii [2], 256 µg/mL (≈ 1080 µM); with Staphylococcus aureus [3], not above 0.5 µg/mL; against Candida albicans [4] it was more than 1020 µg/mL; in the series with Pseudomonas aeruginosa [5], more than 1020 µg/mL; against Klebsiella pneumoniae [6], more than 1020 µg/mL. Further, the minimal inhibitory concentration (MIC) in the series with Acinetobacter baumannii [7] was more than 1020 µg/mL; with Klebsiella pneumoniae [8] it was 1020 µg/mL (≈ 4320 µM); with Escherichia coli [11], 64 µg/mL (≈ 270 µM); in the series with Pseudomonas aeruginosa [12], 1020 µg/mL (≈ 4320 µM); against Proteus mirabilis [15], 128 µg/mL (≈ 539 µM); in the series with Escherichia coli [16] it was 128 µg/mL (≈ 539 µM). In addition, the minimal inhibitory concentration (MIC) in the series on Candida albicans [17] is more than 1020 µg/mL; in the series with Staphylococcus aureus [19] it was not above 0.5 µg/mL. Also, the values for the permeability in [9] and in series [14] were 60.7% and 100%, respectively. Moreover, the Activity in [10] turned out to be 93.3%; in series [18] it was 95.2%. In the series with Candida albicans [13], the result was inactive. The zone of inhibition at 380 µg/disc with Staphylococcus aureus [20] (read-out: DIZ) worked out at 32 mm.
For the compound `COc1ccc([C@@H]2[C@@H](O)[C@H](O)[C@@H](C)N2C)cc1OC`, the minimum inhibitory concentration (MIC) against Proteus mirabilis [1] was more than 1020 µg/mL; in the series with Acinetobacter baumannii [2], more than 1020 µg/mL; in the series with Staphylococcus aureus [3], 32 µg/mL (≈ 120 µM); against Candida albicans [4], more than 1020 µg/mL; against Pseudomonas aeruginosa [5], more than 1020 µg/mL; in the series on Klebsiella pneumoniae [6], more than 1020 µg/mL. The minimum inhibitory concentration (MIC) with Acinetobacter baumannii [7] is more than 1020 µg/mL; with Klebsiella pneumoniae [8], more than 1020 µg/mL; against Escherichia coli [11], 256 µg/mL (≈ 958 µM); in the series on Pseudomonas aeruginosa [12], more than 1020 µg/mL; against Proteus mirabilis [15] it was more than 1020 µg/mL; with Escherichia coli [16], 64 µg/mL (≈ 239 µM). Besides, the minimum inhibitory concentration (MIC) was more than 1020 µg/mL against Candida albicans [17] and 32 µg/mL (≈ 120 µM) with Staphylococcus aureus [19]. Besides, the permeability in series [9] is given as 67.2%; in series [14], 100%. The Activity stood at 93.2% in [10] and 87.8% in series [18]. For the same compound, in the series on Candida albicans [13], the outcome was inactive. Moreover, the “growth inhibition (GI)” value in the series with Staphylococcus aureus [20] was “Active”.
For `C[C@@H]1[C@@H](O)[C@H](O)[C@@H](c2ccccc2)N1C`, the zone of inhibition at 380 µg/disc amounted to 22 mm with Klebsiella pneumoniae [21]; 18 mm with Pseudomonas aeruginosa [22]; 32 mm in the series on Acinetobacter baumannii [23]; 40 mm with Escherichia coli [24]; 34 mm with Proteus mirabilis [25]. For the same compound, the MIC in the series with Proteus mirabilis [1] was 2 µg/mL (≈ 9.65 µM); in the series with Acinetobacter baumannii [2], 16 µg/mL (≈ 77.2 µM); against Staphylococcus aureus [3] it was 1020 µg/mL (≈ 4940 µM); against Candida albicans [4], more than 1020 µg/mL; in the series with Pseudomonas aeruginosa [5] it was 512 µg/mL (≈ 2470 µM); with Klebsiella pneumoniae [6], 1020 µg/mL (≈ 4940 µM). For the same compound, the MIC against Acinetobacter baumannii [7] is 128 µg/mL (≈ 618 µM); with Klebsiella pneumoniae [8], more than 1020 µg/mL; against Escherichia coli [11], 16 µg/mL (≈ 77.2 µM); against Pseudomonas aeruginosa [12], 1020 µg/mL (≈ 4940 µM); in the series with Proteus mirabilis [15] it was 4 µg/mL (≈ 19.3 µM); against Escherichia coli [16], 16 µg/mL (≈ 77.2 µM). Moreover, the results for the MIC in the series with Candida albicans [17] and against Staphylococcus aureus [19] were more than 1020 µg/mL and 1020 µg/mL (≈ 4940 µM), respectively. Further, the figures for the permeability in series [9] and in [14] were 49.8% and 100%, respectively. For the same compound, the values for the Activity in series [10] and in series [18] were 91.2% and 100%, respectively. The result with Candida albicans [13] was inactive.
